Source: PubChem
The list is not random: actives were taken first. Their share in the collection is about 2%.
CAL PDZ FP-1 – inhibitors of human CAL PDZ peptide binding; inhibition, % at 24.9 µM; Q9HD26; AID 602252; purified CAL PDZ, TMR-peptide fluorescence polarization, 1 h; hit rate 0.92% among 300,000;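 active means mean inhibition of at least 30% with at least half of replicates also reaching 30%; inconclusive means no clear call, values can overlap the other calls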;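 further: 0% = DMSO neutral control and 100% = excess unlabeled competitor peptide PRC23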
PKA-R1A act – PKA-R1A complex activation | PKA-R1A dissociation, Cy5-IP20 fluorescence polarization; scaled: DMSO 0%, 113 µM cGMP 100% | activation, % at 11.4 µM | hit rate 0.083% among 340,000;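 active means percent activation above the mean of all tested compounds plus 3 SD, cut at about 19% in these data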;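 further: higher means more PKAc released from R1A so a rise in polarization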
dFosB act-1 – enhances mouse delta FosB homodimer DNA binding; purified delta FosB, TAMRA-CDK5 oligo fluorescence polarization; percent of positive-control signal above neutral wells; activation, % at 25 µM; hit rate 0.99% among 340,000; AID 493131;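 active means mean activation above about 17%, with every replicate also reaching it, limit read from the data, passing the limit was not always enough; inconclusive means only one of the two conditions met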
CAL PDZ FP-2 – inhibitors of human CAL PDZ peptide binding; Q9HD26; inhibition, % at 20 µM; hit rate 0.02% among 330,000; purified CAL PDZ, TMR-peptide fluorescence polarization, 1 h;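 active means highest replicate inhibition of at least 40%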;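 further: plate controls were DMSO neutral control wells for no effect and unlabeled competitor peptide control wells for full effect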
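Material: tagged CAL PDZ domain; buffer or medium: 25 mM sodium phosphate pH 7.4, 150 mM NaCl, TCEP, IgG, Thesit; compound dosing: single point, 20 µM; schedule: 1 h incubation at room temperature before polarization reading; measured by: FP readout, S and P plane fluorescence; read-out basis: percent inhibition from loss of millipolarization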
NTR1 agonist – NTR1 (human) agonism. NTR1-U2OS beta-arrestin-GFP spot imaging, agonist mode. hit rate 0.17% among 330,000. activation, % at 20 µM. AID 493036;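 active means activation at or above 40% of the spot to cytoplasm intensity ratio, with at least 20 cells analyzed; inconclusive means wells under 20 cells, flagged as cytotoxic or low count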;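 further: 0% = DMSO without peptide and 100% = 100 nM NTR1 peptide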
PKA-R2B act – PKA-R2B complex activation | activation, % at 11.4 µM | P22694+P31323 | AID 504700 | hit rate 0.079% among 340,000 | PKA-R2B holoenzyme dissociation, Cy5-IP20 fluorescence polarization; R2B truncated from residue 108, S112A mutant; 0% DMSO only, 100% 113 µM cGMP;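 active means activation above a cutoff set at the mean over all compounds plus 3 SD, cut at about 18% in these data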;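 further: higher means more holoenzyme dissociation and a rise in polarization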
Target sequence (P31323 whole entry, looked up, other chains not shown, the tested form may be a part): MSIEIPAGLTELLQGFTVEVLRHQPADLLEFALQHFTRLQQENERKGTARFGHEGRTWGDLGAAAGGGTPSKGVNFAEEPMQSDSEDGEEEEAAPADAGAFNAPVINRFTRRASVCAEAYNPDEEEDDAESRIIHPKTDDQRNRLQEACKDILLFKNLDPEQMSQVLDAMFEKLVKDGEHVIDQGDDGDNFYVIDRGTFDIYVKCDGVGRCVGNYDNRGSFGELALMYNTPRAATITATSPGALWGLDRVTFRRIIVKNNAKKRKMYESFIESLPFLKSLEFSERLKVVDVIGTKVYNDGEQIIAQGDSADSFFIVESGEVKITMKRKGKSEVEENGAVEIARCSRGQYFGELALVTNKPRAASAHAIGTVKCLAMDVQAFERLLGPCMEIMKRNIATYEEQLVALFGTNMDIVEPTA
dFosB act-2 – delta FosB (mouse) homodimer activation; activation, % at 24.9 µM; shares compounds with dFosB act-1; purified delta FosB, TAMRA-CDK5 oligo fluorescence polarization; normalised: neutral wells 0, positive control 100; 2,400 tested, under 10 active;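 active means highest replicate activation at or above 34% and every replicate reaching that threshold; inconclusive means meets only one of the two criteria; inactive means meets neither criterion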;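 further: higher polarization means more probe DNA bound by delta FosB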
Numbers without * were called inactive; ? = inconclusive; / = no result shown.

SMILES	CAL PDZ FP-1	PKA-R1A act	dFosB act-1	CAL PDZ FP-2	NTR1 agonist	PKA-R2B act	dFosB act-2
COc1cc2c(cc1OC)C(O)=CC(=O)C2=O	/	7	/	/	/	3	/
C=CCN(C(=O)COc1ccccc1)c1nnc(-c2ccncc2)s1	-3	-4	22*	0	2	-6	1
Cc1cccc2c1-c1sc(C(=O)Nc3cccnc3)cc1CO2	-8	-1	32*	-2	1	6	2
Cc1c(C(=O)OCC(=O)N2CC(=O)Nc3ccccc32)oc2ccc(Br)cc12	-7	7	70*	0	13	-14	0
COC(=O)C1=C(C)N(Cc2ccccc2)C(=NCC(C)C)N[C@H]1c1cccc(C(F)(F)F)c1	-5	-7	-10	0	22	2	/
Nc1c2c(nc3ccccc13)N(c1ccccc1)CC2	/	-7	5	1	1	-13	/
Cc1ccc(NCc2nnc(SCC(=O)c3ccc4c(c3)OCCO4)o2)c(C)c1	-2	-7	29*	-2	4	-6	2
O=C(Nc1cccnc1)c1cc(-c2ccc(Cl)cc2Cl)on1	-8	2	62*	0	3	3	2
COCc1nnc(NC(=O)COc2ccc3c(c2)OCO3)s1	-1	3	-8	-2	-1	-1	/
CCCn1c(N)c(C(=O)CSc2n[nH]c(-c3ccc(C)cc3)n2)c(=O)[nH]c1=O	-7	-1	28*	-3	2	2	-2
COC(=O)CSc1nc(N)c2c3c(sc2n1)CCCC3	-4	4	-11	-1	-1	-6	/
Cc1c(C(=O)OCC(=O)NC(C)c2ccccc2)oc2ccccc12 (centres undefined)	-3	10	20*	-1	-1	-4	7
O=C(COC(=O)c1cc(Cl)ccc1O)NC(=O)NCc1ccccc1	-2	-5	24*	-2	0	2	6
O=C(Nc1cc(S(=O)(=O)Nc2ccccc2Cl)ccc1O)c1cc2c(s1)CCCC2	2	-5	32*	-1	9	-10	3
COc1ccc2oc(C(=O)Nc3nc4ccc(S(C)(=O)=O)cc4s3)c(C)c2c1	-4	-7	61*	-4	2	-6	7
CC(C)C[C@@H](CN1CCCC1CN1C(=S)NC[C@@H]1Cc1ccc(O)cc1)N1C[C@H](Cc2ccccc2)N(CCc2ccccc2)C1=S (some centres undefined)	-1	-8	61*	1	/	-14	6
Oc1ccc(C[C@H]2CNC(=S)N2CC2CCCN2C[C@H](Cc2ccc(O)cc2)N2C[C@H](Cc3ccccc3)N(CCc3ccccc3)C2=S)cc1 (some centres undefined)	-4	-15	65*	1	/	-12	6
O=C(c1ccccc1)C(O)C(c1ccccc1)N1CCOCC1 (centres undefined)	-2	5	-4	-1	0	-2	/
COc1cccc(CC(NC(C)=O)C(=O)NC2CCN(C(=O)C3CCCCC3)CC2)c1OC (centres undefined)	-2	-1	1	-3	1	-2	/
COc1cc2c(c(OC)c1OC)C(=O)CO2	9	-1	-3	1	/	1	/
Cc1c(Cl)ccc2c(C(=O)Nc3cc(C(C)(C)C)on3)cc(-c3ccccn3)nc12	-2	-4	-12	-1	2	9	/
COC(=O)Nc1ccc(S(=O)(=O)NNC(=O)c2c(O)c3ccccc3n(C)c2=O)cc1	-2	2	41*	-1	0	-6	0
COc1ccc(/C(O)=C2/C(=O)C(=O)N(c3ccccn3)C2c2cccc(Cl)c2)cc1 (centres undefined)	-4	-7	1	-1	0	-5	/
CCC(C)(C)C1CCC2(CC1)NC(=O)N(CC(=O)Nc1nc(-c3ccc(C)cc3)cs1)C2=O (centres undefined)	-4	-8	34*	-1	0	-6	5
